Laboratory results published in ChEMBL document CHEMBL1142575, “New colchicinoids from a native Jordanian meadow saffron, colchicum brachyphyllum: isolation of the first naturally occurring dextrorotatory colchicinoid” (J Nat Prod, 2005).
Values after ≈ are worked out from the molar mass of the structure shown. Active and inactive are the calls of the source. No cut-off for these calls is given here.

Legend:
[1] = tested on: MCF7; assay: Cytotoxicity against human MCF7 after 3 days by SRB assay; format: functional, cell-based; conditions: MCF7, 72 h
[2] = tested on: NCI-H460; assay: Cytotoxicity against human H460 after 3 days by SRB assay; format: functional, cell-based; conditions: NCI-H460, 72 h
[3] = tested on: SF-268; assay: cells; format: functional, cell-based; conditions: Homo sapiens, SF-268, 72 h
[4] = (§1) Toxicity in brine shrimp; format: organism-based; conditions: artemia, in vivo
In short: (§2)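 Brine shrimp lethality. LC50 in μg/mL, taken from single experiments with four concentrations, each run in triplicate.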

[5] = tested on: Micrococcus luteus; assay: Antimicrobial activity against Micrococcus luteus after 3 days; format: functional; conditions: 72 h
[6] = tested on: Mycolicibacterium smegmatis; assay: Antimicrobial activity against Mycobacterium smegmatis after 3 days; format: functional; conditions: 72 h
[7] = tested on: Saccharomyces cerevisiae; assay: Antimicrobial activity against Saccharomyces cerevisiae after 3 days; format: functional; conditions: 72 h
[8] = tested on: Aspergillus niger; assay: Antimicrobial activity against Aspergillus niger after 3 days; format: functional; conditions: 72 h
[9] = species on record: Rattus norvegicus; assay: Displacement of [3H]flunitrazepam from GABAA in rat cerebral cortical 10 uM
In short: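 Rat cortical membrane homogenate in 50 mM sodium phosphate/200 mM NaCl pH 7.4. Duplicates, 500 μL final volume: 50 μg protein, test compound 10 μM, 1.0 μM GABA, 1.0 nM [3H]flunitrazepam. Nonspecific binding defined with 10 μM clonazepam. After 1 h at rt, filtered over PEI-soaked GF/B and counted. Net binding change versus basal is given as % of the 10 μM allopregnanolone response.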

[10] = species on record: Rattus norvegicus; assay: Displacement of […] from GABAA in rat cerebral cortical at 10 uM
In short: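 Rat cerebral cortex membranes (sucrose homogenate, differential centrifugation, washed in 50 mM sodium phosphate/200 mM NaCl pH 7.4). Duplicate wells, 500 μL final volume: 50 μg protein, test compound 10 μM, 5.0 μM GABA, 2.0 nM [35S]TBPS. Nonspecific binding defined with 200 μM picrotoxin. Incubation 1 h at rt, then GF/B vacuum filtration and scintillation counting. Net change versus basal is reported as % of 10 μM allopregnanolone.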

[11] = tested on: Artemia; assay: as §1; format: organism-based; conditions: in vivo; in short: as §2

Row | SMILES | EC50 [1] [nM] | EC50 [2] [nM] | EC50 [3] [µM] | LC50 [4] [µg/mL] | MIC [5] [µg/mL] | MIC [6] [µg/mL] | MIC [7] [µg/mL] | MIC [8] [µg/mL] | Activity [9] | Activity [10] | LC50 [11] [µg/mL]
1 | CN[C@H]1CCc2cc(OC)c(OC)c(OC)c2-c2ccc(OC)c(=O)cc21 [DEMECOLCINE] | 600 | 690 | 6.2 | 61 (≈ 164 µM) | > 500 | > 500 | > 500 | > 500 | – | – | –
2 | CC[C@@]1(O)C(=O)OCc2c1cc1n(c2=O)Cc2cc3ccccc3nc2-1 [CAMPTOTHECIN] | 72 | 6.9 | 0.059 | – | – | – | – | – | – | – | –
3 | COC1=C[C@@H]2C3=C([C@@H]2C1=O)[C@@H](NC(C)=O)CCc1cc(OC)c(OC)c(OC)c13 | 1500 | 2100 | 3.2 | 74.6 (≈ 187 µM) | > 500 | > 500 | > 500 | > 500 | – | – | –
4 | COc1cc2c(c(OC)c1OC)-c1ccc(OC)c(=O)cc1[C@@H](NC(C)=O)CC2 (stereo in doubt; 1) [COLCHICINE] | 16 | 30 | 0.025 | 3.7 (≈ 9.26 µM) | > 500 | > 500 | > 500 | > 500 | – | – | –
5 | COc1c2c(cc3c1-c1ccc(OC)c(=O)cc1[C@@H](NC(C)=O)CC3)OCO2 | 61 | 59 | 0.097 | 7.7 (≈ 20.1 µM) | > 500 | > 500 | > 500 | > 500 | 50% | 50% | –
6 | COc1cc2c(c(OC)c1OC)-c1ccc(OC)c(=O)cc1[C@@H](NC(C)=O)CC2 (stereo in doubt) [COLCHICINE] | – | – | – | – | – | – | – | – | – | – | 2.8 (≈ 7.01 µM)
7 | COc1c(O)cc2c(c1OC)-c1ccc(OC)c(=O)cc1[C@@H](NC(C)=O)CC2 [3-DESMETHYLCOLCHICIN] | – | – | – | 74.6 (≈ 194 µM) | – | – | – | – | – | – | –
8 | CN[C@H]1CCc2cc(O)c(OC)c(OC)c2-c2ccc(OC)c(=O)cc21 | 790 | 1100 | 3.2 | 71.5 (≈ 200 µM) | > 500 | > 500 | > 500 | > 500 | – | – | –
9 | COc1ccc2c(c1O)[C@@H](NC(C)=O)CCc1cc(OC)c(OC)c(OC)c1-2 | 200 | 260 | 0.37 | 48.8 (≈ 126 µM) | > 500 | > 500 | > 500 | > 500 | 50% | 50% | –
10 | CC(=O)[C@H]1CC[C@H]2[C@@H]3CC[C@H]4C[C@H](O)CC[C@]4(C)[C@H]3CC[C@]12C | – | – | – | – | – | – | – | – | Active | Active | –
11 | COC1=C2c3ccc(OC)c(=O)cc3[C@H]3CC4(C)N3C24C=C(O)C1=O (stereo not given in full) [DEMECOLCINONE] | 28700 | 31300 | 28.4 | 79.3 (≈ 234 µM) | > 500 | > 500 | > 500 | > 500 | – | – | –
12 | CN[C@H]1CCc2cc(O)c(O)c(OC)c2-c2ccc(OC)c(=O)cc21 | 130000 | 216000 | 80.2 | 88.2 (≈ 257 µM) | > 500 | > 500 | > 500 | > 500 | – | – | –
